Bioassay records (PubChem)
This is a sample that favours compounds with a hit; in the whole collection about 2.1% have one here.
A3A deaminase – APOBEC3A ssDNA deaminase inhibitors, primary screen, selectivity assay for APOBEC3G inhibitor project, biochemical, FAM/TAMRA oligo cleavage fluorescence. recombinant A3A, FAM/TAMRA ssDNA deamination fluorescence. AID 493011, 2011. inhibition, % at 20 µM. 0.41% of 330,000 active;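 active = at least 40% inhibition at 20 µM here, with at most 30% in a related deaminase screen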;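 note: plate controls were A3A with DMSO for no effect and wells lacking A3A enzyme for full effect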
ARFGAP1 inh – inhibitors of rat ARFGAP1 GAP activity, primary screen, biochemical, fluorescence polarization, GDP tracer | Arfgap1-stimulated ARF1 GTP hydrolysis, GDP FP detection | inhibition, % at 16.5 µM | 0.26% of 360,000 active;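 active = inhibition above a per-plate limit, mean inhibition of low control wells plus 3 SD, cut at about 25% in these data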;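 note: 0% = DMSO wells with enzyme and 100% = wells lacking Arfgap1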
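System: truncated rat Arfgap1 GAP domain / Medium: HEPES-based buffer, pH 7.5 / Also added: N-terminally truncated human ARF1-GTP substrate / Incubation: enzyme reaction 120 min at 25 °C after 20 min preincubation / Measured by: FP of antibody-bound GDP Alexa 633 tracer, ex 620/em 688 nm / Replicates: singlicate, each compound tested once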
A3G deaminase – APOBEC3G DNA deaminase inhibitors, primary screen, biochemical, fluorescence, single-stranded DNA substrate, uHTS; inhibition, % at 20 µM; recombinant A3G, ssDNA deamination FAM/TAMRA fluorescence; 0.28% of 330,000 active; AID 493012, 2011;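 active = inhibition of at least 40% at 20 µM, with no more than 30% in the related APOBEC3A deaminase screen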;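 note: plate controls were DMSO wells with A3G for no effect and wells lacking A3G enzyme for full effect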
Target sequence (Q9HC16 whole entry, looked up): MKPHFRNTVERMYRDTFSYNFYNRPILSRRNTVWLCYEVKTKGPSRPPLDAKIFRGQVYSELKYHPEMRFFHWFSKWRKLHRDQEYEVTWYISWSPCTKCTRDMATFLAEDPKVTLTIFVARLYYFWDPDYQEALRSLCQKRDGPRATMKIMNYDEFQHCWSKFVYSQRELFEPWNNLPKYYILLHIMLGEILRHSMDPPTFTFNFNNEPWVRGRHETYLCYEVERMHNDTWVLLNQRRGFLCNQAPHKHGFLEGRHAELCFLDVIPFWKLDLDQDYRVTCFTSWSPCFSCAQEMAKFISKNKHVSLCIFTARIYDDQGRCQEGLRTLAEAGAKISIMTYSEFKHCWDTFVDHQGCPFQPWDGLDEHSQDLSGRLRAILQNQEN
C2C12 statin – suppressors of statin myotoxicity in C2C12 myotubes, primary screen, cell-based, single point, plate reader. C2C12 myotubes + simvastatin, ATP luminescence, 48 h; scaled: DMSO 0, geranylgeraniol control 100. rescue of ATP level, % at 7.49 µM. 0.78% of 330,000 active. AID 602340, 2012;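 active = mean ATP rescue above about 67%, or every replicate alone reaching that limit, limit read from the data, passing the limit was not always enough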;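 note: myotubes were challenged with 10 µM simvastatin during compound exposure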
ASAP1 GAP inh – inhibitors of human ASAP1 ArfGAP activity, primary screen, biochemical, fluorescence polarization; Arf-GAP with SH3 domain, ANK repeat and PH domain-containing protein 1 (Homo sapiens), …; ASAP1-stimulated ARF1 GTP hydrolysis, GDP FP detection; inhibition, % at 16.5 µM; 0.19% of 360,000 active; in the data active = inhibition above about 25%;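 note: 0% = vehicle with enzyme and substrate and 100% = no enzyme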
Mot1-301 SUMO – yeast Mot1-301 growth rescue at high temperature, primary screen, SUMOylation pathway inhibitor project, S. cerevisiae, ATP luminescence, 38.5C; S. cerevisiae Mot1-301 growth rescue; percent above DMSO median, 100 means doubled; growth rescue, % at 18.8 µM; 1% of 320,000 active;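 active = every valid replicate shows activation above 250% relative to neutral control wells; inactive = the rest, any valid replicate at or below 250%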;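 note: OY570 slx delta 5 strain wells were the positive control but not used for scaling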
Mot1 SUMO dose – growth restoration of Mot1-301 yeast on galactose, dose response, SUMO pathway inhibitor project, whole organism, S. cerevisiae, ATP luminescence, cherry-picked samples. shares compounds with Mot1-301 SUMO. S. cerevisiae Mot1-301 galactose growth, 24 h; -100 = growth of slx-deleted rescue strain. growth activity, percent, % at 42 µM. 2,300 tested, under 10 active. AID 493004, 2010;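 active = Signal drops as the depositor expects, and the fitted half-maximal dose is no more than ten times the top valid tested dose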;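 note: more negative values mean stronger growth rescue toward the control strain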
Starred values were filed as active, the others as inactive.

Results for O=C(Nc1nc2ccccc2s1)c1cccc(S(=O)(=O)N2CCc3ccccc32)c1 ?
A3A deaminase: 5; ARFGAP1 inh: 13; A3G deaminase: -2; C2C12 statin: 3; ASAP1 GAP inh: 6; Mot1-301 SUMO: active; Mot1 SUMO dose: 0

How did CC(=O)N1CCc2cc(S(=O)(=O)CCC(=O)N3CCN(C(=O)c4ccco4)CC3)ccc21 do in these assays?
A3A deaminase: -2; A3G deaminase: -3; Mot1-301 SUMO: 436*; Mot1 SUMO dose: 0

What do the screens show for `O=C(C[C@H]1CC[C@@H]2[C@H](COC[C@@H](O)CN2Cc2cccc(C(F)(F)F)c2)O1)NCCc1ccccc1`?
C2C12 statin: -10

Results for COc1cccc(C(CC(=O)NCC2CCCO2)NS(=O)(=O)c2ccc(C)cc2)c1OC (stereo not given) ?
ARFGAP1 inh: -7; ASAP1 GAP inh: 7

What do the screens show for `CCC(=O)Nc1ccc(N2CCOCC2)c(S(=O)(=O)Nc2ccc(Cl)cc2)c1`?
A3A deaminase: 2; ARFGAP1 inh: -10; A3G deaminase: 37; C2C12 statin: 8; ASAP1 GAP inh: -7; Mot1-301 SUMO: -15

How did C[C@H]1CN([C@@H](C)CO)C(=O)c2cc(NC(=O)Nc3ccccc3)ccc2O[C@H]1CN(C)S(=O)(=O)c1cccs1 do in these assays?
C2C12 statin: -47

Results for C[C@@H]1CN([C@@H](C)CO)C(=O)c2cc(-c3ccncc3)cnc2O[C@H]1CN(C)C(=O)Cc1cccnc1 ?
C2C12 statin: -7

What do the screens show for `C[C@@H]1CN([C@@H](C)CO)C(=O)c2cc(C#CC3CCCCC3)cnc2O[C@@H]1CN(C)S(=O)(=O)c1ccccc1`?
C2C12 statin: 3

Results for CCC1CCCCN1C(=O)CSc1nc2c([nH]c3ccccc32)c(=O)n1C (stereo not given) ?
A3A deaminase: 1; ARFGAP1 inh: 4; A3G deaminase: 0; C2C12 statin: 36; ASAP1 GAP inh: -10; Mot1-301 SUMO: 631*; Mot1 SUMO dose: 1

How did O=C(C[C@H]1C[C@@H]2c3cc(NC(=O)C4CCOCC4)ccc3O[C@@H]2[C@H](CO)O1)NCc1ccc(Cl)cc1 do in these assays?
C2C12 statin: 13

How did O=C(C[C@H]1C=C[C@@H](NC(=O)C2CCC2)[C@@H](CO)O1)NCC1CC1 do in these assays?
C2C12 statin: 0

How did O=C(CCN1CCCCC1)N[C@@H]1CC[C@H](CCn2cc(-c3ccccc3)nn2)O[C@H]1CO do in these assays?
C2C12 statin: 15

How did Cc1nc(N2CCN(c3ccccn3)CC2)c2c(C)c(C(=O)N3CCN(c4ccccc4F)CC3)sc2n1 do in these assays?
ARFGAP1 inh: 4; C2C12 statin: -16; ASAP1 GAP inh: 13; Mot1-301 SUMO: 427*; Mot1 SUMO dose: 0

What do the screens show for `CNC[C@@H]1OCCCC[C@H](C)Oc2ccc(NC(=O)Nc3c(C)noc3C)cc2C(=O)N([C@H](C)CO)C[C@@H]1C`?
C2C12 statin: -28

What do the screens show for `O=C(Cc1ccc(Cl)cc1)NC(=S)Nc1ccccc1N1CCOCC1`?
A3A deaminase: -7; ARFGAP1 inh: -1; A3G deaminase: -7; ASAP1 GAP inh: 0; Mot1-301 SUMO: 815*; Mot1 SUMO dose: 0
